We go through 167 variants from the RNAGym collection of RNA variant scans (doi:10.1002/anie.201605470).

B1: Osa-1-4 twister ribozyme (parent)
chain: CCGCCUAACACUGCCAAUGCCGGUCCCAAGCCCGGAUAAAAGUGGAGGGGGCGG

Variants of B1 are the subject of this data set. As to the kind of experiment: self-cleavage, relative activity (ratio to wild type); higher = more cleavage; co-transcriptional. In short, it runs like this: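 A DNA template was synthesised for a 54-nucleotide twister ribozyme from Oryza sativa, with 97 % wild-type base and 1 % of each other base at each of the 48 positions downstream of the cleavage site. The ribozyme cleaved itself co-transcriptionally during 2 h of in vitro transcription at 37 °C. Reverse transcription with a template-switching oligonucleotide, PCR amplification and deep sequencing followed, and cleavage status came from reads with or without upstream sequence. Relative activity is the fraction cleaved normalised to wild type.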
Turning to A38C U18A, the self-cleavage is 0.98.
To A38C U18C belongs 0.99; to A38C U12G, 0.29; to A38C U12C, 0.38.
In the case of A38C U12A, the self-cleavage amounted to 0.92.
To A38G A46G belongs 0.08; to A38G A46C, 0.08; to A38G A46U, 0.07.
For the variant A38C G53U, the self-cleavage worked out at 0.24.
To A38C G53C belongs 0.08; to A38C G53A, 0.84.
For A38G G54A the value was 0.92.
For A38G G54U the value was 0.94.
As for A38G G54C, the self-cleavage was determined as 0.94.
In the case of A36U U18C, the self-cleavage amounted to 0.98.
As to A36U U18G, the self-cleavage stood at 0.88.
As for A36U U18A, the self-cleavage amounted to 0.97.
To A38G U24G belongs 0.03.
For A38G U24A the value was 0.16; for A38G U24C, 0.32; for A38C C21G, 0.07.
For the variant A38C C21U, the self-cleavage was found to be 0.92.
As for A38C C21A, the self-cleavage came to 0.27.
On to A38G U43G, for which the self-cleavage was determined as 0.62.
As to A38G U43A, the self-cleavage came out at 0.89.
For A38G U43C the value was 0.35; for A36U G54U, 1.02.
A36U G54A: the self-cleavage turned out to be 1.01.
As to A36U G54C, the self-cleavage came to 0.96.
As to A38C C15G, the self-cleavage was 0.11.
As for A38C C15U, the self-cleavage turned out to be 0.57.
For A38C C15A the value was 0.31; for A38G G45U, 0.09; for A38G G45A, 0.26.
With A38G G45C, the self-cleavage was 0.07.
On to A38C C20U, for which the self-cleavage came out at 0.95.
A38C C20A: the self-cleavage stood at 0.86.
With A38C C20G, the self-cleavage stood at 0.09.
In the case of A38C G50U, the self-cleavage amounted to 1.04.
Consider A38C G50C, for which the self-cleavage worked out at 1.01.
For A38C G50A the value was 0.75; for A38G C11U, 0.94.
As for A38G C11A, the self-cleavage stood at 0.8.
As to A38G C11G, the self-cleavage came out at 0.68.
Regarding A38G G19A, the self-cleavage was found to be 0.46.
A38G G19C: the self-cleavage was found to be 0.06.
Turning to A38G G19U, the self-cleavage came out at 0.14.
To A38G G49U belongs 0.13; to A38G G49C, 0.08; to A38G G49A, 0.13.
For A38U A40U the value was 0.55; for A38U A40C, 0.06.
For the variant A38U A40G, the self-cleavage amounted to 0.64.
For the variant A38G C32G, the self-cleavage was 0.18.
For A38G C32A the value was 0.09; for A38G C32U, 0.12; for A38U A39U, 0.97.
To A38U A39G belongs 0.64; to A38U A39C, 0.96.
To A38G G22U belongs 0.85.
For the variant A38G G22A, the self-cleavage amounted to 1.01.
To A38G G22C belongs 0.13; to A38G U12C, 0.42; to A38G U12G, 0.41.
For A38G U12A the value was 0.88; for A38U C9A, 0.42.
To A38U C9G belongs 0.84; to A38U C9U, 0.74.
Turning to A36U G48C, the self-cleavage worked out at 0.09.
To A36U G48A belongs 0.12.
For A36U G48U the value was 0.08.
To A38C C27G belongs 0.06; to A38C C27U, 0.18.
As to A38C C27A, the self-cleavage was found to be 0.18.
With A38G C9G, the self-cleavage is 0.88.
To A38G C9U belongs 0.7.
On to A38G C9A, for which the self-cleavage was determined as 0.45.
Take A38G G53C: the self-cleavage is 0.09.
To A38G G53A belongs 0.8; to A38G G53U, 0.31.
To A38G G44C belongs 0.98; to A38G G44A, 0.93.
Regarding A38G G44U, the self-cleavage is 0.95.
To A36U G49U belongs 0.17; to A36U G49C, 0.07; to A36U G49A, 0.19.
Regarding A36U U24C, the self-cleavage was determined as 0.45.
Consider A36U U24G, for which the self-cleavage is 0.03.
As for A36U U24A, the self-cleavage is 0.27.
Turning to A38C A39C, the self-cleavage was 0.86.
To A38C A39G belongs 0.96; to A38C A39U, 0.96.
For A38C A7C the value was 0.05; for A38C A7U, 0.08; for A38C A7G, 0.22.
Consider A38C U37G, for which the self-cleavage was found to be 0.99.
Regarding A38C U37A, the self-cleavage came to 1.05.
For A38C U37C the value was 1; for A38C A46U, 0.07; for A38C A46C, 0.04.
With A38C A46G, the self-cleavage came out at 0.06.
To A38C G23U belongs 0.07; to A38C G23C, 0.04.
For A38C G23A the value was 0.1.
For A38C G30U the value was 0.03; for A38C G30A, 0.05; for A38C G30C, 0.05.
As to A38G C26A, the self-cleavage came out at 0.06.
For A38G C26U the value was 0.85.
To A38G C26G belongs 0.14; to A38C G13C, 0.03.
For A38C G13U the value was 0.03.
A38C G13A: the self-cleavage stood at 0.07.
For A38G C21U, the self-cleavage is 1.01.
On to A38G C21A, for which the self-cleavage amounted to 0.78.
With A38G C21G, the self-cleavage was 0.08.
With A38G G35C, the self-cleavage was determined as 0.26.
Consider A38G G35A, for which the self-cleavage was determined as 0.83.
For A38G G35U the value was 0.86; for A36U G34C, 0.66; for A36U G34A, 0.86.
To A36U G34U belongs 0.84; to A38G G13A, 0.12; to A38G G13U, 0.03.
For A38G G13C the value was 0.03; for A38C C52U, 1.03.
Turning to A38C C52G, the self-cleavage amounted to 1.03.
As for A38C C52A, the self-cleavage amounted to 1.
For A38C G51C the value was 0.09; for A38C G51U, 0.37.
Consider A38C G51A, for which the self-cleavage was 0.69.
For A38U A7U the value was 0.12; for A38U A7G, 0.24.
As for A38U A7C, the self-cleavage worked out at 0.05.
In the case of A38C C9U, the self-cleavage was determined as 0.78.
In the case of A38C C9G, the self-cleavage is 0.83.
With A38C C9A, the self-cleavage turned out to be 0.37.
For A38G U18C, the self-cleavage was 0.97.
As for A38G U18A, the self-cleavage came out at 0.92.
For A38G U18G the value was 0.84; for A38G G50C, 1.
To A38G G50A belongs 0.74; to A38G G50U, 1.
Turning to A38U A8G, the self-cleavage was found to be 0.52.
For A38U A8C the value was 0.09.
For A38U A8U the value was 0.25; for A38C C14U, 0.4; for A38C C14A, 0.09.
As to A38C C14G, the self-cleavage was determined as 0.08.
For the variant A38C C26A, the self-cleavage came out at 0.07.
Take A38C C26U: the self-cleavage was 0.94.
Turning to A38C C26G, the self-cleavage is 0.08.
For A38C C25U the value was 0.88; for A38C C25A, 0.07.
Regarding A38C C25G, the self-cleavage is 0.06.
For A36U U12C the value was 0.58.
For A36U U12A the value was 0.99; for A36U U12G, 0.64; for A38G C15A, 0.33.
As to A38G C15G, the self-cleavage came out at 0.35.
For A38G C15U the value was 0.47; for A38G G42A, 0.7.
To A38G G42C belongs 0.23; to A38G G42U, 0.12; to A38C C31U, 0.89.
A38C C31A: the self-cleavage was determined as 0.04.
To A38C C31G belongs 0.09.
